Laboratory results: ChEMBL document CHEMBL2046381, “Defining the mechanism of action and enzymatic selectivity of psammaplin A against its epigenetic targets” (J Med Chem, 2012)
pIC50: −log10 of the molar value. Active and inactive are the calls of the source. Unless noted, the calls are words filed in the database; no cut-off is given here.

tested on: not listed separately; test: Growth inhibition of human WI38 cells after 96 hrs by sulphorhodamine B assay; assay type: cell-based; details: WI-38 cells
In short: (§1)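 SRB growth assay; MCF7 and WI38 seeded 4000 cells/well, A549 2000 cells/well, attached overnight, then exposed to freshly made drug solutions (0.1 to 50 μM) for 96 h. Fixed with cold 10% TCA, stained with 0.4% SRB; absorbance at 540 nm as percent of untreated control, IC50 from mean absorbance.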

SMILES	GI50 at 96 h [µM]
O=C(NCCS)/C(Cc1ccc(O)c(Br)c1)=N/O	3.4
O=C(O)CCP(CCC(=O)O)CCC(=O)O	> 50
O=C(Cc1ccc(O)c(Br)c1)C(=O)NCCSSCCNC(=O)C(=O)Cc1ccc(O)c(Br)c1	33.1

biological target: DNA (cytosine-5)-methyltransferase 1 (Homo sapiens, UniProt P26358); test: Inhibition of full length N-terminal His6-tagged human DNMT1 at 120 uM after 1 hr by fluorescence analysis; details: not given
Sequence (P26358 whole entry): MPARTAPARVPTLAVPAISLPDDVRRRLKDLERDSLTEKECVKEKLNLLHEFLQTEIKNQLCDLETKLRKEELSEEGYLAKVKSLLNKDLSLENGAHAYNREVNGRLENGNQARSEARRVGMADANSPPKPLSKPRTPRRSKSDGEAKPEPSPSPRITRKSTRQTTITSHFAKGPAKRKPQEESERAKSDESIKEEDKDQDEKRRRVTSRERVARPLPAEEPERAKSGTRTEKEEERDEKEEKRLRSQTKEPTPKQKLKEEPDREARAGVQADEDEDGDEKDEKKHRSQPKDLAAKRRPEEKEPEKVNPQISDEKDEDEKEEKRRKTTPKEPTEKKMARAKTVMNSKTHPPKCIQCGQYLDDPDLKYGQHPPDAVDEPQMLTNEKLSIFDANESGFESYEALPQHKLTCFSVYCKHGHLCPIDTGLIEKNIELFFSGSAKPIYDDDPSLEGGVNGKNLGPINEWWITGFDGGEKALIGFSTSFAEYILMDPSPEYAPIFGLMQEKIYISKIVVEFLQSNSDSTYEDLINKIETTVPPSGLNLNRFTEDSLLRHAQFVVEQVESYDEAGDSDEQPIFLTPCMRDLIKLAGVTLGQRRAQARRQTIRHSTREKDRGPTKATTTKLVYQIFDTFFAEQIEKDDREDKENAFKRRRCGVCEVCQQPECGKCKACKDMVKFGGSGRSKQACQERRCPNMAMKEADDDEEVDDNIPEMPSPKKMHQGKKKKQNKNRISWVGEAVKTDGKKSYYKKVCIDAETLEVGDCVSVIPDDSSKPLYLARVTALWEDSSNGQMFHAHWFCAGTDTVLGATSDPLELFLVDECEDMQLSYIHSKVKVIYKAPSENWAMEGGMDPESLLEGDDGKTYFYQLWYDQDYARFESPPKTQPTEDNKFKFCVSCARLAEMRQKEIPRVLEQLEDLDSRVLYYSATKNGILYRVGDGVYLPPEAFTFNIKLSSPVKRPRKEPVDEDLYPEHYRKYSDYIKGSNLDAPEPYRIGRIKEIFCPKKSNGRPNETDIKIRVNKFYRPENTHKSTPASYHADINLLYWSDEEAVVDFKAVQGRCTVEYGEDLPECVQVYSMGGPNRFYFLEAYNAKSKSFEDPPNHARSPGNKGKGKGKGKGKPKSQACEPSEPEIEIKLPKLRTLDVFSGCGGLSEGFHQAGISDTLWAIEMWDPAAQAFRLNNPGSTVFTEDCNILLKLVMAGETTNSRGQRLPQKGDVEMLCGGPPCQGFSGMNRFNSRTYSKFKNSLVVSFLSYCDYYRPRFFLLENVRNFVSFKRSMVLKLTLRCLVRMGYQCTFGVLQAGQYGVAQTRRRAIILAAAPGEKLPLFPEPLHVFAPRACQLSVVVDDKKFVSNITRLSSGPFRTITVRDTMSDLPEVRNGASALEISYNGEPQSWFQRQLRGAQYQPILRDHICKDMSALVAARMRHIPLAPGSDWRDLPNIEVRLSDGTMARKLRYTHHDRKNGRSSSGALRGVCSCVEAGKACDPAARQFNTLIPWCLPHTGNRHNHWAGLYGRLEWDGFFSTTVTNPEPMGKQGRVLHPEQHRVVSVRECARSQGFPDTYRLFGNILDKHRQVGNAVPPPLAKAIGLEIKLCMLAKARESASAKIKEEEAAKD
In short: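 Baculovirus-expressed DNMT1 (80 nM final) with SAM (10 μM final) and hemimethylated hairpin oligo (125 nM final) in MOPS buffer pH 6.5 with 1 mM DTT, 1 h room temperature. Stopped with Gla1 plus 125 μM SAH, developed 7 h; fluorescence Ex 485/Em 520 nm. Thiols made in situ by TCEP reduction; no SAM as full-inhibition control.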

inhibition	SMILES
inactive	O=C(NCCS)/C(Cc1ccc(O)c(Br)c1)=N/O

tested on: MCF7; test: Inhibition of Class 1 histone deacetylase in human MCF7 cells assessed as up-regulation of p21 protein level at 0.5 uM after 24 hrs by Western blot analysis; assay type: cell-based; details: not given
In short: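 MCF7 cells (5 × 10^6 per T75 flask) treated 24 h, harvested by trypsinization, lysed in RIPA on ice; 50 μg total protein resolved on 12% SDS-PAGE, transferred to nitrocellulose and probed for histone, acetylated histone, tubulin, acetylated tubulin, p21 and actin. Untreated cells as negative control.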

SMILES	inhibition
CC(/C=C/C(=O)NO)=C\[C@@H](C)C(=O)c1ccc(N(C)C)cc1	Active

biological target: T1, Histone deacetylase-like amidohydrolase (Alcaligenes sp. (strain DSM 11172) (Bordetella sp. (strain FB188)), UniProt Q70I53); test: Inhibition of Bordetella sp. (strain FB188) N-terminus His-tagged HDAH expressed in Escherichia coli BL21 (DE3); parameters: species or system Alcaligenaceae bacterium FB188; details: not given
T1 sequence (Q70I53 whole entry): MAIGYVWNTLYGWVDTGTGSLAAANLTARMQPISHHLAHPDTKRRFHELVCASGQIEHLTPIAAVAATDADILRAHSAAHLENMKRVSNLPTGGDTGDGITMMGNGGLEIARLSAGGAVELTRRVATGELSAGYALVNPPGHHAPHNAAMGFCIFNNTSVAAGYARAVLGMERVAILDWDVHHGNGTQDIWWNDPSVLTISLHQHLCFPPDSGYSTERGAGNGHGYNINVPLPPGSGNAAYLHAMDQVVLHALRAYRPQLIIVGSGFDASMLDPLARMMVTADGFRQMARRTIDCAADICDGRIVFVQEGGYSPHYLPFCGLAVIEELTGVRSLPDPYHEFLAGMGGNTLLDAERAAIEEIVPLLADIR
In short: (§2)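 Recombinant N-terminal His6-tagged HDAH from Bordetella strain FB188, expressed in E. coli BL21, purified on zinc-loaded His-Trap column, eluted with 500 mM imidazole, dialyzed into assay buffer (>98% pure by SDS-PAGE). Tested directly against compounds; thiols generated in situ from disulfides with TCEP.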

pIC50	SMILES
5.28	O=C(CCCNC(=O)/C(Cc1ccc(O)c(Br)c1)=N/O)NO
4.52	O=C(NCCS)/C(Cc1ccc(O)c(Br)c1)=N/O

tested on: Bacteria; test: Inhibition of bacterial DNA cytosine-C5 methyltransferase, M.SssI at 5 uM; details: not given
In short: (§3)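 One unit M.SssI with 1 μg bacteriophage λ DNA in NEBuffer2 (pH 7.9, 1 mM DTT) plus 160 μM SAM, ±inhibitor, 2 h at 37 °C; heat-inactivated 65 °C 20 min. Methylation read by BstUI digestion (10 units, 1 h 60 °C) and 1.5% agarose gel electrophoresis; run four times with positive and negative controls.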

inhibition	SMILES
Active	O=C(NCCS)/C(Cc1ccc(O)c(Br)c1)=N/O

tested on: A549; test: Growth inhibition of human A549 cells after 96 hrs by sulphorhodamine B assay; assay type: functional; details: A549, 96 h; in short: as §1

GI50 [µM]	SMILES
2.53	O=C(NCCS)/C(Cc1ccc(O)c(Br)c1)=N/O
15.2	O=C(Cc1ccc(O)c(Br)c1)C(=O)NCCSSCCNC(=O)C(=O)Cc1ccc(O)c(Br)c1

SMILES	GI50 [µM]
O=C(O)CCP(CCC(=O)O)CCC(=O)O	> 50

tested on: Bacteria; test: Inhibition of bacterial DNA cytosine-C5 methyltransferase, M.SssI at 50 uM; details: not given; in short: as §3

inhibition	SMILES
Active	O=C(NCCS)/C(Cc1ccc(O)c(Br)c1)=N/O

tested on: MCF7; test: Growth inhibition of human MCF7 cells after 96 hrs by sulphorhodamine B assay; assay type: functional; details: MCF7, 96 h; in short: as §1

GI50 [µM]	SMILES
2.35	O=C(NCCS)/C(Cc1ccc(O)c(Br)c1)=N/O
13.1	O=C(Cc1ccc(O)c(Br)c1)C(=O)NCCSSCCNC(=O)C(=O)Cc1ccc(O)c(Br)c1

SMILES	GI50 [µM]
O=C(O)CCP(CCC(=O)O)CCC(=O)O	> 50

biological target: T2, Histone deacetylase 8 (Homo sapiens, UniProt Q9BY41); test: Inhibition of human recombinant HDAC8 using Boc-lys(Ac)-AMC as substrate preincubated for 20 mins with substrate measured after 60 mins by fluorescence analysis; details: not given
T2 sequence (Q9BY41 whole entry): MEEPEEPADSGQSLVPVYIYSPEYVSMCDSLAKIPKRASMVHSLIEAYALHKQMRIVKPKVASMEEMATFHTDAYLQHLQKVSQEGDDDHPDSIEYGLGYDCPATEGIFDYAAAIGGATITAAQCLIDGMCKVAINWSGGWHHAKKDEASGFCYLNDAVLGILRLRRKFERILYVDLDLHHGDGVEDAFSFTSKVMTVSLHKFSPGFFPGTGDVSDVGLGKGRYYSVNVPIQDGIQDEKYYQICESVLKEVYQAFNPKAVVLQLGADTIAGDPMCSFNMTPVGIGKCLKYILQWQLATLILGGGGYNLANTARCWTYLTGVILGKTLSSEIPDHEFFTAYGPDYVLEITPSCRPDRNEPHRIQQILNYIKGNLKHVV

pIC50	SMILES
5.89	O=C(NCCS)/C(Cc1ccc(O)c(Br)c1)=N/O

biological target: T3, Protein deacetylase HDAC6 (Homo sapiens, UniProt Q9UBN7); test: Inhibition of human recombinant HDAC6 using Boc-lys(Ac)-AMC as substrate preincubated for 20 mins with substrate measured after 60 mins by fluorescence analysis; details: not given
T3 sequence (Q9UBN7 whole entry): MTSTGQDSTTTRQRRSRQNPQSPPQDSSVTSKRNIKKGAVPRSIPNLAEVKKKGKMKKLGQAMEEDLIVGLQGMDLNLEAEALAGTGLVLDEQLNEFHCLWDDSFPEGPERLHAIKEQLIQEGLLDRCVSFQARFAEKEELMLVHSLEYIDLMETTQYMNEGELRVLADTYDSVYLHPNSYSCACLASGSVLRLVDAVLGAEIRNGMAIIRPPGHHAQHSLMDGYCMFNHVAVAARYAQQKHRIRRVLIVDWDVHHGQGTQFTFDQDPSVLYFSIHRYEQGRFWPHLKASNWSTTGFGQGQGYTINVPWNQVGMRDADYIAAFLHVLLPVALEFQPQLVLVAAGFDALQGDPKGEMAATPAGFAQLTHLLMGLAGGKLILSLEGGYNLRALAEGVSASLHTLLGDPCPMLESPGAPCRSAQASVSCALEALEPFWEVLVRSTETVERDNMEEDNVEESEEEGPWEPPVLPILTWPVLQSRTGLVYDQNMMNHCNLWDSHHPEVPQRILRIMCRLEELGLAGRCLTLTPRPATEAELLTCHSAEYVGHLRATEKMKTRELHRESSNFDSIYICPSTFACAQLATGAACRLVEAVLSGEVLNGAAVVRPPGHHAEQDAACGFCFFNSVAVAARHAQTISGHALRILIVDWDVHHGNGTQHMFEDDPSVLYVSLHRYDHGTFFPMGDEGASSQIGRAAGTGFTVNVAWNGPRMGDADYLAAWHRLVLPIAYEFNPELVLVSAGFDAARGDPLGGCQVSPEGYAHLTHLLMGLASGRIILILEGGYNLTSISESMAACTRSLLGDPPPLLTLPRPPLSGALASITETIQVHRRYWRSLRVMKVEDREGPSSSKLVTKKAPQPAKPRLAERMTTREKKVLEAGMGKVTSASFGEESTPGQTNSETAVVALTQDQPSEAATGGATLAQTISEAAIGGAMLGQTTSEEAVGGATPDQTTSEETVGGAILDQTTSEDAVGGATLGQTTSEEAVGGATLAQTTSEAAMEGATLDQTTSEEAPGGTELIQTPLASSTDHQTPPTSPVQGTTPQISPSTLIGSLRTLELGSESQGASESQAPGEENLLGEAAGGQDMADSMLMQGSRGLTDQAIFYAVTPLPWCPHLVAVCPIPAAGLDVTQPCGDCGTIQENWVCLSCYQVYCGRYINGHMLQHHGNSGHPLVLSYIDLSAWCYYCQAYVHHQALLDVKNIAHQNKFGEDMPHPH

pIC50	SMILES
5.77	O=C(CCCNC(=O)/C(Cc1ccc(O)c(Br)c1)=N/O)NO
5.05	O=C(Cc1ccc(O)c(Br)c1)C(=O)NCCSSCCNC(=O)C(=O)Cc1ccc(O)c(Br)c1

SMILES	pIC50
O=C(O)CCP(CCC(=O)O)CCC(=O)O	< 4.60

biological target: Histone deacetylase 1 (Homo sapiens, UniProt Q13547); test: Inhibition of human recombinant HDAC1 using Boc-lys(Ac)-AMC as substrate preincubated for 20 mins with substrate measured after 60 mins by fluorescence analysis; details: not given
Sequence (Q13547 whole entry): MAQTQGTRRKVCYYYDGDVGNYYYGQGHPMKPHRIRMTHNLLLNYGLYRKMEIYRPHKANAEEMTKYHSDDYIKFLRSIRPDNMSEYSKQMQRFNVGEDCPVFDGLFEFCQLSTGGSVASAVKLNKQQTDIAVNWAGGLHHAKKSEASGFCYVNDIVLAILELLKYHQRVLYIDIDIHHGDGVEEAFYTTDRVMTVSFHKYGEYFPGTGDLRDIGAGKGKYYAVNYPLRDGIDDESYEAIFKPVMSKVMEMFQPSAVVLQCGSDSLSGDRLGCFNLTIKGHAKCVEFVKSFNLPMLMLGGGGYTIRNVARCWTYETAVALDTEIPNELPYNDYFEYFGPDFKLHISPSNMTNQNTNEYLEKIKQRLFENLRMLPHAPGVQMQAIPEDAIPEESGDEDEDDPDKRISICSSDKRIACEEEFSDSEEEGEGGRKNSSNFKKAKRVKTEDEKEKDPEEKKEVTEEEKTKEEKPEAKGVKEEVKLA

pIC50	SMILES
6.51	O=C(CCCNC(=O)/C(Cc1ccc(O)c(Br)c1)=N/O)NO
9.05	O=C(NCCS)/C(Cc1ccc(O)c(Br)c1)=N/O
5.30	O=C(Cc1ccc(O)c(Br)c1)C(=O)NCCSSCCNC(=O)C(=O)Cc1ccc(O)c(Br)c1

SMILES	pIC50
O=C(O)CCP(CCC(=O)O)CCC(=O)O	< 4.60

biological target: T4, Histone deacetylase-like amidohydrolase (Alcaligenes sp. (strain DSM 11172) (Bordetella sp. (strain FB188))) (UniProt Q70I53); test: Inhibition of Bordetella sp. (strain FB188) N-terminus His-tagged HDAH expressed in Escherichia coli BL21 (DE3) up to 100 uM; details: Alcaligenaceae bacterium FB188; in short: as §2
T4 sequence (whole entry): T1 sequence (Q70I53 whole entry)

inhibition	SMILES
Active	O=C(CCCNC(=O)/C(Cc1ccc(O)c(Br)c1)=N/O)NO
inactive	O=C(NCCS)/C(Cc1ccc(O)c(Br)c1)=N/O
inactive	O=C(Cc1ccc(O)c(Br)c1)C(=O)NCCSSCCNC(=O)C(=O)Cc1ccc(O)c(Br)c1
